Source: ChEMBL document CHEMBL1137855, “Synthesis and biological evaluation of taxinine analogues as orally active multidrug resistance reversal agents in cancer” (Bioorg Med Chem Lett, 2004)
Blank lines part the entries; values can stand above or below the molecule they belong to.

Columns and labels:
Assay type in all cases: functional, cell-based
[1] = test system: KB 3-1; test: inhibitory concentration against human MDR KB/V cell line in presence of compound 10 at 10 uM
Procedure, shortened: (§1)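 Vincristine cytotoxicity in P-gp-overexpressing MDR KB/V cells, alone or with a reversing agent at the stated level (5 or 10 μM). MTT colorimetric assay in 96-well plates measured cell survival. IC50 is the vincristine concentration (nM) that inhibited cell growth by 50%.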

[2] = test system: KB 3-1; test: inhibitory concentration against human MDR KB/V cell line in presence of compound 10 at 5 uM; procedure, shortened: as §1
[3] = target: ATP-dependent translocase ABCB1 (Homo sapiens, UniProt P08183); test: TP_TRANSPORTER: drug resistance (vincristine) in MDR KB/V cells
Procedure, shortened: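 Fold reversal in KB/V cells from MTT vincristine IC50s measured with and without the reversing agent (5 or 10 μM). The ratio is defined as the vincristine IC50 […].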

[4] = test system: KB 3-1; test: inhibitory concentration against human MDR KB/V cell line in presence of compound 8 at 5 uM; procedure, shortened: as §1
[5] = test system: KB 3-1; test: inhibitory concentration against human MDR KB/V cell line in presence of compound 8 at 10 uM; procedure, shortened: as §1
[6] = test system: KB 3-1; test: inhibitory concentration against human MDR KB/V cell line in presence of compound 9 at 5 uM; procedure, shortened: as §1
[7] = test system: KB 3-1; test: inhibitory concentration against human MDR KB/V cell line in presence of compound 9 at 10 uM; procedure, shortened: as §1
[8] = test system: KB 3-1; test: inhibitory concentration against human MDR KB/V cell line in presence of compound Taxinine at 10 uM; procedure, shortened: as §1
[9] = test system: KB 3-1; test: inhibitory concentration against human MDR KB/V cell line in presence of compound verapamil at 10 uM; procedure, shortened: as §1
[10] = test system: KB 3-1; test: inhibitory concentration against human MDR KB/V cell line; procedure, shortened: as §1

Chain of ATP-dependent translocase ABCB1 (P08183 whole entry): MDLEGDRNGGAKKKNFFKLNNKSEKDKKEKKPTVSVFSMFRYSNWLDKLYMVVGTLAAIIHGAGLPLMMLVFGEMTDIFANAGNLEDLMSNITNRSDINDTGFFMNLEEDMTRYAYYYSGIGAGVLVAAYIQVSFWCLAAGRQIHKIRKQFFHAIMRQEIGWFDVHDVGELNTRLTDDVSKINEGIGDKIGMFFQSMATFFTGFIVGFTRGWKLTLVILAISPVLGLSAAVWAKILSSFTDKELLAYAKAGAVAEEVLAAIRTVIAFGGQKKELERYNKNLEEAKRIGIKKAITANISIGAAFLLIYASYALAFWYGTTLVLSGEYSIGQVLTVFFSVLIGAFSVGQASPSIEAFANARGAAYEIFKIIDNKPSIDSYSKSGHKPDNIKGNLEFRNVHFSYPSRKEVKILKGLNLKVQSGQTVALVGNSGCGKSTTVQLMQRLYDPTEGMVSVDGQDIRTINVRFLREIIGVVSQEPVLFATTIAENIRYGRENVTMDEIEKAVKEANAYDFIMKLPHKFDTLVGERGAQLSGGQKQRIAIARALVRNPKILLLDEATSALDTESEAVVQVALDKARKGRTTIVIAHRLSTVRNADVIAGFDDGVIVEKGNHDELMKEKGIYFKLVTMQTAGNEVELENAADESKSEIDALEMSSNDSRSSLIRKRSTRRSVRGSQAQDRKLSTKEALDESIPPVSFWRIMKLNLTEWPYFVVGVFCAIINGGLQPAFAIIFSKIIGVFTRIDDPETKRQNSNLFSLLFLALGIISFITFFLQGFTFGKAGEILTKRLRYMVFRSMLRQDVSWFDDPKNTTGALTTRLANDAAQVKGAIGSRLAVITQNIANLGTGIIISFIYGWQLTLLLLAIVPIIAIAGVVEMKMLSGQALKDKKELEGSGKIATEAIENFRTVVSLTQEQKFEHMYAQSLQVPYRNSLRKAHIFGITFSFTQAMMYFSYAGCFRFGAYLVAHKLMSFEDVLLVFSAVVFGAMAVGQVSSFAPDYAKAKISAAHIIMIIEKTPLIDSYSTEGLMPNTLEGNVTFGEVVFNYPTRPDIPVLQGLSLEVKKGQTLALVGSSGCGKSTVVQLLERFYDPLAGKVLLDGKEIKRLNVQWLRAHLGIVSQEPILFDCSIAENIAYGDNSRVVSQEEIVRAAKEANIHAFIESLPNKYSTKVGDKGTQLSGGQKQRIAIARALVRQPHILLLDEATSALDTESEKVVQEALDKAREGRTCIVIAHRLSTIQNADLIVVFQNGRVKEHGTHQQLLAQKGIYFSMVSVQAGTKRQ

Structure (SMILES): C=C1[C@@H](OC(=O)Cc2cc(OC)ccc2OC)CC[C@@]2(C)C[C@H](OC(C)=O)C3=C(C)C(=O)C[C@@H]([C@@H](OC(C)=O)[C@H]12)C3(C)C.CC[C@]1(O)CC2CN(CCc3c([nH]c4ccccc34)[C@@](C(=O)OC)(c3cc4c(cc3OC)N(C=O)C3C45CCN4CC=C[C@@](CC)(C(OC(C)=O)[C@]3(O)C(=O)OC)[C@H]45)C2)C1 (stereo not given in full)
IC50 [1]: 8.93 nM
IC50 [2]: 325 nM

Activity [3]: inhibitor [+]
Structure (SMILES): C=C1[C@@H](OC(=O)CCc2ccccc2)CC[C@@]2(C)C[C@H](OC(C)=O)C3=C(C)C(=O)C[C@@H]([C@@H](OC(C)=O)[C@H]12)C3(C)C

Structure (SMILES): C=C1[C@@H](OC(=O)Cc2ccccc2)CC[C@@]2(C)C[C@H](OC(C)=O)C3=C(C)C(=O)C[C@@H]([C@@H](OC(C)=O)[C@H]12)C3(C)C.CC[C@]1(O)CC2CN(CCc3c([nH]c4ccccc34)[C@@](C(=O)OC)(c3cc4c(cc3OC)N(C=O)C3C45CCN4CC=C[C@@](CC)(C(OC(C)=O)[C@]3(O)C(=O)OC)[C@H]45)C2)C1 (stereo not given in full)
IC50 [4]: 218 nM
IC50 [5]: 7.3 nM

Structure (SMILES): C=C1[C@@H](OC(=O)CCc2ccccc2)CC[C@@]2(C)C[C@H](OC(C)=O)C3=C(C)C(=O)C[C@@H]([C@@H](OC(C)=O)[C@H]12)C3(C)C.CC[C@]1(O)CC2CN(CCc3c([nH]c4ccccc34)[C@@](C(=O)OC)(c3cc4c(cc3OC)N(C=O)C3C45CCN4CC=C[C@@](CC)(C(OC(C)=O)[C@]3(O)C(=O)OC)[C@H]45)C2)C1 (stereo not given in full)
IC50 [6]: 19.4 nM
IC50 [7]: 2.8 nM

Structure (SMILES): C=C1C2[C@H](C(C)=O)[C@@H]3CCC(=O)C(C)=C([C@@H](C(C)=O)[C@H](C(C)=O)[C@]2(C)CC[C@@H]1OC(=O)/C=C/c1ccccc1)C3(C)C.CC[C@]1(O)CC2CN(CCc3c([nH]c4ccccc34)[C@@](C(=O)OC)(c3cc4c(cc3OC)N(C=O)C3C45CCN4CC=C[C@@](CC)(C(OC(C)=O)[C@]3(O)C(=O)OC)[C@H]45)C2)C1 (stereo not given in full)
IC50 [8]: 124 nM

Structure (SMILES): CC[C@]1(O)CC2CN(CCc3c([nH]c4ccccc34)[C@@](C(=O)OC)(c3cc4c(cc3OC)N(C=O)C3C45CCN4CC=C[C@@](CC)(C(OC(C)=O)[C@]3(O)C(=O)OC)[C@H]45)C2)C1.COc1ccc(CCN(C)CCCC(C#N)(c2ccc(OC)c(OC)c2)C(C)C)cc1OC (stereo not given in full)
IC50 [9]: 18.1 nM

IC50 [10]: 1230 nM
Structure (SMILES): CC[C@]1(O)C[C@H]2CN(CCc3c([nH]c4ccccc34)[C@@](C(=O)OC)(c3cc4c(cc3OC)N(C=O)[C@H]3[C@@](O)(C(=O)OC)[C@H](OC(C)=O)[C@]5(CC)C=CCN6CC[C@]43[C@@H]65)C2)C1 [VINCRISTINE]
